Screening data deposited in PubChem BioAssay by The Scripps Research Institute Molecular Screening Center.
Sampled rows, rich in hits. Any-hit rate of the full collection: about 3.2%.
ABHD4 inh: inhibits mouse alpha/beta hydrolase domain 4; Q8VD66; purified mABHD4, FP-Rh probe fluorescence polarization; inhibition, % at 8.92 µM; 0.54% of 370,000 active; AID 720543;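 active means inhibition exceeding the mean over every tested compound plus 3 SD, cut at about 30% in these data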
Target sequence (Q8VD66 whole entry, looked up, the tested form may be a part): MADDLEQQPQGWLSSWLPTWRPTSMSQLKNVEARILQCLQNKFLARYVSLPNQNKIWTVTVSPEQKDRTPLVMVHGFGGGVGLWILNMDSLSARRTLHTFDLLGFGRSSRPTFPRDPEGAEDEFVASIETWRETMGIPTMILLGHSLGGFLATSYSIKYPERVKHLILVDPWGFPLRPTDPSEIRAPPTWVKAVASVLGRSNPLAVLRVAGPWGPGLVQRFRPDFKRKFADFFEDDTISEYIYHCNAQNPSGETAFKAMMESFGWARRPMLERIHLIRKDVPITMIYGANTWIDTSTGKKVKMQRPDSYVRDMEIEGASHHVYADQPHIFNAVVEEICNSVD
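Doses – 8.92 µM, single dose · Material – wild-type mouse ABHD4 protein · Replication – single well per compound (singlicate) · Measure – percent inhibition of probe binding, normalized to plate controls · Schedule – 45 min compound pre-incubation plus 60 min probe step, 25 °C · Detection – fluorescence polarization with parallel and perpendicular emission, 525/598 nm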
HTRA1 inh: inhibitors of human serine peptidase HTRA1. 0.5% of 340,000 active. inhibition, % at 5.96 µM. Q92743. recombinant HTRA1, FP-rhodamine activity-based probe, fluorescence polarization. AID 504803; in the data active means inhibition above about 36%
rCAG binder: molecules binding r(CAG) RNA repeats; r(CAG) RNA repeat, TO-PRO-1 dye displacement fluorescence; inhibition, % at 3 µM; 1.3% of 370,000 active; AID 651821;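 active means inhibition above the plate cutoff, the mean of all test compounds on that plate plus 3 SD, cut at about 35% in these data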;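 further: higher means more dye released from RNA so lower well fluorescence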
PRMT1 inh: inhibitors of human PRMT1. recombinant PRMT1, activity-based probe fluorescence polarization. inhibition, % at 2.79 µM. 1.3% of 370,000 active;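 active means inhibition above about 21% made by adding two undisclosed values, limit read from the data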
DAGLB inh: blocks human DAGLB lipase activity. Q8NCG7. HEK293T DAGLB membrane lysate, EnzChek fluorogenic substrate. inhibition, % at 5.17 µM. 0.059% of 340,000 active. AID 504411; in the data active means inhibition above about 34%
LEDGF integ inh: blocks HIV-1 LEDGF/p75-dependent DNA integration | TR-FRET IN-LEDGF/p75 DNA integration, Eu/Cy5 | inhibition, % at 3.7 µM | 0.64% of 370,000 active | AID 743269;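 active means inhibition above the screen-wide mean plus 3 SD, cut at about 13% in these data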;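 further: signal is the Cy5 over europium emission ratio at 671 and 618 nm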
rCAG bind conf: r(CAG) RNA repeat binding, confirmation; shares compounds with rCAG binder; TO-PRO-1 dye displacement fluorescence; inhibition, % at 3 µM; 70% of 4,300 active;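 active means inhibition above a per-plate cutoff, the mean inhibition of sample wells plus 3 SD, cut at about 35% in these data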;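 further: loss of TO-PRO-1 fluorescence as compound displaces dye from 1x1 AA loop RNA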
dCAG dye counter: counter-screen for rCAG RNA binders: DNA CAG dye complex inhibitors | shares compounds with rCAG binder | d(CAG) DNA oligo TO-PRO-1 dye displacement, fluorescence | inhibition, % at 3 µM | 94% of 4,300 active | AID 652068;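 active means inhibition above its plate's cutoff, the mean test-well inhibition plus 3 SD, cut at about 4.8% in these data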;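 further: hits displace the dye from DNA and so lower well fluorescence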
DNA CAG DR: counter-screen for rCAG binders: inhibitors of DNA CAG TO-PRO-1 complex | AID 686960 | DNA CAG/GTC duplex TO-PRO-1 dye displacement fluorescence | IC50, µM | shares compounds with rCAG binder | 20% of 250 active; in the data active means IC50 below about 10 µM
Hits are given with their value; n = inactive; x = no result shown.

SMILES	ABHD4 inh	HTRA1 inh	rCAG binder	PRMT1 inh	DAGLB inh	LEDGF integ inh	rCAG bind conf	dCAG dye counter	others
O=C1c2ccccc2C(=O)N1CC(O)COc1ccc(Br)cc1 (stereo unspecified)	n	n	n	n	n	n	x	x
Cc1ccc(C2(C)NC(=O)N(CC(=O)Nc3ccc(S(=O)(=O)Nc4nccs4)cc3)C2=O)cc1 (stereo unspecified)	n	n	51	n	n	n	n	12
CC1(C(=O)NS(=O)(=O)c2ccc(Cl)cc2)CCN1C(=O)C1(c2ccc(Cl)cc2)CC1 (stereo unspecified)	n	x	46	n	x	n	39	8.7
O=C(O)[C@]1(S(=O)(=O)c2ccccc2)C[C@@H]2ON=C(c3cccc(Br)c3)[C@@H]2C1	n	n	n	n	n	n	x	x
CCNc1nc(=S)nc(NC(C)C)[nH]1	n	n	n	n	n	n	x	x
Cc1ccc(OCC(=O)N(C)CC(=O)NCc2ccco2)c(Br)c1	n	n	n	n	n	n	x	x
COc1ccc(C(=S)N(C)C)cc1OC	n	n	n	n	n	n	x	x
Cc1c(C(=O)NC(C)c2ccncc2)oc2ccccc12 (stereo unspecified)	n	n	n	n	n	n	x	x
Cc1nc(Nc2nc(-c3ccccc3)cc(=O)[nH]2)nc2ccccc12	n	n	37	n	n	n	n	6.5
Fc1ccccc1CSc1nc2ncc(Br)cc2[nH]1	n	n	n	n	n	n	x	x
COc1ccc(C(=O)/C=C/c2ccc(O)cc2)c(O)c1C/C=C(\C)CCC=C(C)C	n	n	69.5	n	n	n	64.8	28.4
CCCc1cc2c(-c3ccccc3)cc(=O)oc2cc1OCc1ccc(C(=O)O)o1	n	n	57	n	n	n	73	27	DNA CAG DR=n
Clc1ccc(N2COC3c4cccc5cccc(c45)C32)cc1 (stereo unspecified)	n	n	n	n	n	n	x	x
Cc1ccc(-c2csc(NC(=S)NC(=O)/C=C/c3ccco3)n2)cc1	n	n	38	n	n	n	n	11
Cc1occc1-c1nnc(SCC(=O)NCCc2ccccc2)n1Cc1ccccc1	n	n	n	n	n	n	x	x
O=C(O)c1cccc(NS(=O)(=O)c2ccc(-c3ccc(S(=O)(=O)Nc4cccc(C(=O)O)c4)cc3)cc2)c1	n	n	43	n	n	n	n	n
CCOC(=O)c1c(-c2cccs2)csc1N	n	n	n	n	n	n	x	x
C(=NN=C1c2ccccc2-c2ccccc21)c1c[nH]c2ccccc12	n	n	35.4	n	n	n	38.8	19.6
COC(=O)c1cc(NS(=O)(=O)c2ccc(N3CCC(C)CC3)c([N+](=O)[O-])c2)cc(C(=O)OC)c1	n	n	55	n	n	n	60	19
COC(=O)c1sc(N2C(=O)C(O)=C(C(=O)c3ccc(C)o3)C2c2ccco2)nc1C (stereo unspecified)	n	n	n	n	n	n	x	x
COc1ccc(NC(=O)CN(C)C(=O)CCNS(=O)(=O)c2ccc(Br)cc2)cc1	n	n	n	n	n	n	x	x
O=C(CSc1nc2[nH]c(=O)cc(O)c2s1)Nc1ccc(Cl)c(C(F)(F)F)c1	n	n	41	n	n	n	n	11
Cc1cc(C)nc(NS(=O)(=O)c2ccc(NC(=O)c3cc(-c4ccccc4)nc4ccccc34)cc2)n1	n	n	49	n	n	n	62	25
O=C(CCCN1C(=O)c2cccc3cccc(c23)C1=O)OCC(=O)N1CCCCC1	n	n	n	n	n	n	x	x
COc1ccc(Cl)cc1Nc1nc(-c2sc(NC(=O)CC(C)C)nc2C)cs1	n	n	36	n	n	n	n	14
SMILES	ABHD4 inh	HTRA1 inh	rCAG binder	PRMT1 inh	DAGLB inh	LEDGF integ inh	rCAG bind conf	dCAG dye counter	others
CCN(CC)CCNC(=O)c1c(C)n(-c2ccccc2)c2cc(Br)c(OC)cc12	n	n	n	n	n	n	x	x
O=C(CN1C(=O)S/C(=C\C=C\c2ccccc2)C1=O)Nc1ccc(C(=O)O)cc1	n	n	54	n	n	n	46	18
COc1ccc(CCC(=O)Nc2cc3c4c(c2)CCC(=O)N4CCC3)cc1	n	n	n	n	n	n	x	x
CCCc1nn2c(=O)c(C(c3cccc(Cl)c3)c3c(O)nc4sc(CCC)nn4c3=O)c(O)nc2s1	n	n	38.6	n	n	n	50.7	15.6
Cc1noc(NS(=O)(=O)c2ccc(NC(=O)C34CC5CC(C3)CC(n3cnc(Br)n3)(C5)C4)cc2)c1C	n	n	41	n	n	n	n	7.6
CCc1ccc2nc(N3C(=O)C(O)=C(C(=O)c4ccco4)C3c3cccs3)sc2c1 (stereo unspecified)	x	n	x	x	n	x	x	x
CCOc1ccc(NC(=O)CSC2=NCCN2)cc1	n	n	n	n	n	n	x	x
CC(C)(C)c1ccc2c(c1)OC(C(=O)N/N=C\c1ccc(-c3cccc(C(=O)O)c3)o1)CO2 (stereo unspecified)	n	n	41.3	n	n	n	77.3	43.3
Cc1cc(S(=O)(=O)Nc2ccccc2C(=O)O)ccc1Cl	n	n	n	n	n	n	x	x
O=C(CCN1C(=O)/C(=C\C=C\c2ccccc2)SC1=S)Nc1ccc(C(=O)O)cc1	n	n	46	n	n	n	78	43
Cc1ccc(-n2c(Cc3cccs3)nnc2SCC(=O)Nc2ccc(F)c(F)c2)cc1	x	n	x	x	n	x	x	x
CC1(C(=O)NS(=O)(=O)c2ccc(F)cc2F)CCN1C(=O)CC(c1ccccc1)c1ccccc1 (stereo unspecified)	n	x	38.5	n	x	n	n	5.8
O=c1c2ccccc2nc(-c2ccco2)n1/N=C/c1ccccc1O	n	n	n	n	n	n	x	x
Cn1c(=O)c2cc(NC(=O)CCc3ccc(O)cc3)ccc2n1Cc1cccc(C(F)(F)F)c1	n	x	n	n	x	n	x	x
CC(=O)Nc1ccc(NC(=O)C23CC4CC(C2)CC(n2cnc(Br)n2)(C4)C3)cc1	n	n	n	n	n	n	x	x
O=C(NCc1ccc(Cl)cc1)c1cccnc1	n	n	n	n	n	n	x	x
CCN(CC)S(=O)(=O)c1ccc(S(=O)(=O)Nc2ccc3c(c2)oc2ccccc23)cc1	n	n	56	n	n	n	51	18
NS(=O)(=O)c1cccc(NC(=O)c2ccccc2NS(=O)(=O)c2ccc(F)cc2)c1	n	n	38	n	n	n	38	12
Cc1ccc(NS(=O)(=O)c2ccc(C)c(C(=O)Nc3ccc(S(=O)(=O)Nc4onc(C)c4C)cc3)c2)cc1	n	n	64	n	n	n	70	35
CC(=O)Nc1ccc(C(=O)Nc2cc(C)on2)cc1	n	n	n	n	n	n	x	x
Cc1ccc(Cc2cnc(NC(=O)/C(C#N)=C/c3ccc(-c4ccc([N+](=O)[O-])cc4)o3)s2)cc1	n	n	n	n	n	n	x	x
